# In PMC4170804 (Bioorganic & medicinal chemistry, 2013):
# Like-named read-outs stand apart in the source and are kept apart here.
# What was measured:
# [1] = system: human pancreatic tumor (MIA PaCa-2) cells; details: cited from earlier work
# [2] = system: tubulin; experiment: Inhibition of [3H]colchicine binding to tubulin; parameters: species or system bovine; details: for Colchicine binding % ± SD (inhibition of [3H]colchicine binding): tubulin 1 µM, colchicine 5 µM, tested compound 5 µM
# [3] = system: CEM/0 cells; experiment: Antiproliferative assay, human T-leukemia CEM/0 cells; assay type: cell-based; details: read-out: IC50 ± SD, CEM/0, 48 h, Coulter counter
# [4] = system: FM3A/0 cells; experiment: Antiproliferative assay, murine mammary carcinoma FM3A/0 cells; assay type: cell-based; details: for IC50: read-out: IC50 ± SD, FM3A/0
# [5] = system: epithelial carcinoma (A431) cells; details: cited from earlier work
# [6] = system: HeLa cells; experiment: Antiproliferative assay, human cervix carcinoma HeLa cells; assay type: cell-based; details: read-out: IC50 ± SD, HeLa, 48 h
# [7] = system: Molt4/C8 cells; experiment: Antiproliferative assay, human T-leukemia Molt4/C8 cells; assay type: cell-based; details: for IC50: Homo sapiens, Molt4/C8, 48 h, read-out: IC50 ± SD, Molt4/C8
# [8] = system: L1210 cells; experiment: Antiproliferative assay, murine leukemia L1210 cells; assay type: cell-based; details: Mus musculus, L1210, 48 h, read-out: IC50 ± SD, L1210
# [9] = system: PC-3 cells; experiment: Antiproliferative assay, prostate PC-3; assay type: cell-based; details: Homo sapiens, PC-3, read-out: IC50 ±SD, PC-3
# Outline: (§1)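 Cells were seeded at 300,000–500,000 cells/mL and mixed 1:1 with serial dilutions of test compound. They were incubated 48 h at 37 °C, and cell number was counted with a Coulter counter.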
# [10] = system: HeLa cells; experiment: Annexin-V/PI apoptosis assay; assay type: cell-based, human; details: 24 h, further increased at 48 h even at 15 nM
# [11] = system: MCF-7 cells; experiment: Antiproliferative assay, mammary carcinoma MCF-7; assay type: cell-based; details: Homo sapiens, MCF7, read-out: IC50 ±SD, MCF-7
# Outline: as §1
# [12] = system: panel of human cancer cell lines; experiment: Antiproliferative activity, panel of additional human cancer cell lines; assay type: cell-based; details: read-out: IC50 values against additional human cancer cell lines
# Outline: as §1
# [13] = system: HeLa cells; experiment: Mitochondrial membrane potential; assay type: cell-based, human; details: 24 or 48 h
# [14] = system: cyclin B, p-cdc2 Y15, cdc25C in HeLa cells; experiment: Western blot of G2/M regulatory proteins in HeLa cells; assay type: cell-based, human
# Outline: (§2)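 HeLa cells were treated with test compound for 24 or 48 h, washed twice in ice-cold PBS, and lysed on ice for 30 min. Lysis buffer was T-PER with 300 mM NaCl, 1 mM orthovanadate, 2 mM AEBSF and protease inhibitors. Lysates were cleared at 15,000g (4 °C, 10 min). 20 µg protein went to SDS–PAGE, PVDF transfer and overnight blocking. Primary antibodies ran 2 h at room temperature, then HRP secondary and ECL. Membranes were stripped and reprobed for β-actin as loading control.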
# [15] = system: panel of human and murine tumor cell lines; experiment: Antiproliferative activity, panel of human and murine tumor cell lines; assay type: cell-based
# Outline: as §1
# [16] = system: HeLa cells; experiment: Flow cytometric cell cycle analysis, HeLa; assay type: cell-based, human; details: 24 h
# Outline: (§3)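 Exponentially growing cells (5 × 105 for HeLa) were exposed to test compound at 15–250 nM for 24 h. Cells were fixed in ice-cold 70% ethanol, then treated with lysis buffer containing RNase A and 0.1% Triton X-100. After propidium iodide staining, DNA content was analysed by flow cytometry for cell-cycle distribution. Values are mean ± SEM of three independent experiments.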
# [17] = system: cleaved caspase-3, cleaved caspase-9, PARP, Bcl-2, Mcl-1, XIAP in HeLa cells; experiment: Western blot of caspases, PARP, Bcl-2, Mcl-1, XIAP in HeLa cells; assay type: cell-based, human
# Outline: as §2
# [18] = system: HOS, OST TK- cells; experiment: Antiproliferative assay, osteosarcoma HOS, OST TK-; assay type: cell-based; details: Homo sapiens, read-out: IC50 ±SD, HOS, OST TK-
# Outline: as §1
# [19] = system: Raji cells; experiment: Antiproliferative assay, B-cell lymphoma Raji; assay type: cell-based; details: Homo sapiens, read-out: IC50 ±SD, Raji
# Outline: as §1
# [20] = system: Jurkat cells; experiment: Antiproliferative assay, T-leukemia Jurkat; assay type: cell-based; details: Homo sapiens, read-out: IC50 ±SD, Jurkat
# Outline: as §1
# [21] = system: wide panel of cancer cell lines; experiment: Antiproliferative activity, wide panel of cancer cell lines; assay type: cell-based; details: read-out: IC50 against a wide panel of cancer cell lines
# Outline: as §1
# [22] = system: Jurkat cells; experiment: Flow cytometric cell cycle analysis, Jurkat; assay type: cell-based, human; details: 24 h
# Outline: as §3
# [23] = system: bovine brain tubulin; experiment: Inhibition of tubulin polymerization; assay type: biochemical; details: greater than that of 1
# [24] = system: HeLa cells; experiment: Mitochondrial ROS production; assay type: cell-based, human; details: 24 or 48 h, versus control cells
# [25] = at higher concentrations (range 15 to 250 nM)
smiles,measurement,setting,value
"COC(=O)c1cc(CCc2cc(OC)ccc2OC)ccc1O [Compound 1, reference compound]","antiproliferative activity, MIA PaCa-2",[1],active at low micromolar concentrations
same,Colchicine binding % ± SD (inhibition of [3H]colchicine binding),[2],52 ± 4%
same,IC50,[3],0.44 ± 0.01 µM
same,fold less active in FM3A cells than the other cell lines examined,[4]; FM3A vs other cell lines,about 30 fold
same,IC50,"[4]; murine mammary carcinoma FM3A/0, 48 h, Coulter counter",13 ± 0.2 µM
same,"antiproliferative activity, A431",[5],active at low micromolar concentrations
same,IC50,"[6]; human cervix carcinoma HeLa, Coulter counter",0.41 ± 0.08 µM
"COC(=O)c1cc(CCc2cc(OC)ccc2OC)sc1N [Compound 2a, Methyl 2-amino-5-[2-(2,5-dimethoxyphenyl)ethyl]thiophene-3-carboxylate]","IC50 values in Molt4/C8, in words",[7],submicromolar
same,Colchicine binding % ± SD (inhibition of [3H]colchicine binding),[2],52 ± 0.9%
same,IC50,[8],1.8 ± 0.1 µM
same,IC50,"[4]; Mus musculus, FM3A/0, 48 h",2.3 ± 0.6 µM
same,IC50,"[6]; Homo sapiens, HeLa",0.77 ± 0.17 µM
"CCOC(=O)c1cc(CCc2cc(OC)ccc2OC)sc1N [Compound 2b, Ethyl 2-amino-5-[2-(2,5-dimethoxyphenyl)ethyl]thiophene-3-carboxylate]",IC50,[7],1.1 ± 0.1 µM
same,Colchicine binding % ± SD (inhibition of [3H]colchicine binding),[2],46 ± 0.9%
same,IC50,"[4]; Mus musculus, FM3A/0, 48 h",1.9 ± 0.5 µM
same,IC50,"[6]; Homo sapiens, HeLa",0.31 µM
"COc1ccc(OC)c(CCc2cc(C#N)c(N)s2)c1 [Compound 2c, 2-Amino-5-[2-(2,5-dimethoxyphenyl)ethyl]thiophene-3-carbonitrile]",IC50,[9],0.025 ± 0.013 µM
same,annexin-V positive cells (apoptosis),[10],accumulation of annexin-V positive cells in a concentration-dependent manner
same,IC50,[11],0.025 ± 0.001 µM
same,IC50,[12],0.012 to 0.086 µM
same,"cells with depolarized mitochondria (Δψmt, JC-1)",[13],time and concentration-dependent increase in the proportion of cells with depolarized mitochondria
same,cyclin B1 expression,"[14]; 50 and 100 nM, 24 and 48 h",marked increase in cyclin B1 expression
same,cdc25C phosphorylation state / expression,"[14]; 50 and 100 nM, 24 h and 48 h",slower migrating forms of phosphatase cdc25C appeared at 24 h
same,phosphorylation of cdc2 (Tyr15),[14]; after 24 h,dramatic de-phosphorylation of cdc2 (Tyr15)
same,inhibition of colchicine binding relative to 1,[2]; more active than 1,1.5 fold
same,Colchicine binding % ± SD (inhibition of [3H]colchicine binding),[2],84 ± 5%
same,enhancement of antiproliferative activity with respect to 1,[15]; in four cell lines,3–230 fold
same,IC50,[15]; read-out: IC50 values against panel of human and murine tumor cell lines,0.035 to 0.13 µM
same,lowest concentration with a rise in G2/M cells,[16],30 nM
same,cells arrested in G2/M,[16]; [25],more than 80%
same,caspase-9 activation,"[17]; 50 and 100 nM, 24 h",early activation of caspase-9 at 24 h
same,caspase-3 and PARP activation,"[17]; 50 and 100 nM, 48 h",activation of caspase-3 and of the caspase-3 substrate PARP
same,expression of anti-apoptotic proteins Bcl-2 and Mcl-1,[17]; both concentrations used (50 and 100 nM),remarkably reduced after a 24 h and disappeared after a 48 h treatment
same,expression of XIAP,[17]; concomitant with caspase activation,strongly reduced
same,IC50,[18],0.024 ± 0.013 µM
same,IC50,[19],0.064 ± 0.025 µM
same,IC50,"[4]; Mus musculus, FM3A/0, 48 h",0.056 ± 0.004 µM
same,IC50,[20],0.012 ± 0.008 µM
same,IC50,[21],0.017 to 0.13 µM
same,lowest concentration with a rise in G2/M cells,[22],30 nM
same,cells arrested in G2/M,[22]; [25],more than 80%
same,tubulin assembly inhibitory activity relative to 1,[23],3 fold
same,"ROS production (HE, H2-DCFDA)",[24],induced the production of significant amounts of ROS
"COC(=O)c1c(N)sc(CCc2cc(OC)ccc2OC)c1C [Compound 2d, Methyl 2-amino-5-[2-(2,5-dimethoxyphenyl)ethyl]-4-methylthiophene-3-carboxylate]",IC50,[7],47 ± 16 µM
same,IC50,[8],46 ± 3.2 µM
same,IC50,"[4]; Mus musculus, FM3A/0, 48 h",44 ± 8.1 µM
same,IC50,"[6]; Homo sapiens, HeLa",35 ± 7.1 µM
"CCOC(=O)c1c(N)sc(CCc2cc(OC)ccc2OC)c1C(=O)OCC [Compound 2e, Diethyl 2-amino-5-[2-(2,5-dimethoxyphenyl)ethyl]thiophene-3,4-dicarboxylate]",IC50,[7],24 ± 2.2 µM
same,IC50,[8],34 ± 3.2 µM
same,IC50,"[4]; Mus musculus, FM3A/0, 48 h",33 ± 9.1 µM
"COC(=O)c1cc(CCc2ccccc2OC)sc1N [Compound 2f, Methyl 2-amino-5-[2-(2-methoxyphenyl)ethyl]thiophene-3-carboxylate]",IC50,[8],17 ± 5.3 µM
same,IC50,"[4]; Mus musculus, FM3A/0, 48 h",34 ± 5.6 µM
same,IC50,"[6]; Homo sapiens, HeLa",15 ± 1.3 µM
"COC(=O)c1cc(CCc2ccc(OC)cc2C)sc1N [Compound 2h, Methyl 2-amino-5-[2-(4-methoxy-2-methylphenyl)ethyl]thiophene-3-carboxylate]",IC50,"[4]; Mus musculus, FM3A/0, 48 h",45 ± 16 µM
"CCOC(=O)c1cc(CCc2ccccc2OC)sc1N [Compound 2i, Ethyl 2-amino-5-[2-(2-methoxyphenyl)ethyl]thiophene-3-carboxylate]",IC50,[7],6.9 ± 0.8 µM
same,IC50,"[4]; Mus musculus, FM3A/0, 48 h",53 ± 7.2 µM
same,IC50,"[6]; Homo sapiens, HeLa",45 ± 6.2 µM
"CCOC(=O)c1cc(CCc2ccc(OC)cc2)sc1N [Compound 2j, Ethyl 2-amino-5-[2-(4-methoxyphenyl)ethyl]thiophene-3-carboxylate]",IC50,[7],0.34 ± 0.5 µM
same,"IC50 values in Molt4/C8, in words",[7],submicromolar
same,IC50,[8],20 ± 10 µM
same,IC50,"[4]; Mus musculus, FM3A/0, 48 h",48 ± 5.2 µM
same,IC50,"[6]; Homo sapiens, HeLa",39 ± 0.2 µM
"COc1ccccc1CCc1cc(C#N)c(N)s1 [Compound 2k, 2-Amino-5-[2-(2-methoxyphenyl)ethyl]thiophene-3-carbonitrile]",IC50,[7],2 ± 0.2 µM
same,IC50,"[4]; Mus musculus, FM3A/0, 48 h",22 ± 3.1 µM
same,IC50,"[6]; Homo sapiens, HeLa",7.8 ± 2.1 µM
"COc1ccc(CCc2cc(C#N)c(N)s2)cc1 [Compound 2l, 2-Amino-5-[2-(4-methoxyphenyl)ethyl]thiophene-3-carbonitrile]",IC50,"[4]; Mus musculus, FM3A/0, 48 h",31 ± 27 µM
same,IC50,"[6]; Homo sapiens, HeLa",19 ± 13 µM
"N#Cc1cc(CCc2ccccc2)sc1N [Compound 2m, 2-Amino-5-phenylethylthiophene-3-carbonitrile]",IC50,"[4]; Mus musculus, FM3A/0, 48 h",62 ± 3.2 µM
same,IC50,"[6]; Homo sapiens, HeLa",35 ± 3.1 µM
"COC(=O)c1cc(-c2cc(OC)ccc2OC)sc1N [Compound 2n, Methyl 2-amino-5-(2,5-dimethoxyphenyl)thiophene-3-carboxylate]",IC50,[8],50 ± 5.2 µM
same,IC50,"[4]; Mus musculus, FM3A/0, 48 h",52 ± 1 µM
same,IC50,"[6]; Homo sapiens, HeLa",37 ± 6.1 µM
"COc1ccc(OC)c(-c2cc(C#N)c(N)s2)c1 [Compound 2o, 2-Amino-5-(2,5-dimethoxyphenyl)thiophene-3-carbonitrile]",IC50,[8],76 ± 3.2 µM
same,IC50,"[6]; Homo sapiens, HeLa",71 ± 20 µM
